Reference: ChEMBL document CHEMBL4616594, “Virtual screening identification and chemical optimization of substituted 2-arylbenzimidazoles as new non-zinc-binding MMP-2 inhibitors” (Bioorg Med Chem, 2020)
pIC50: −log10 of the molar value.

Columns and labels:
[1] = target: 72 kDa type IV collagenase (Homo sapiens, UniProt P08253); assay: (§1) Inhibition of recombinant human MMP2 catalytic domain (Tyr110 to Asp452 residues) expressed in yeast cells using Mca-Pro-Leu-Gly-Leu-Dpa-Ala-Arg-NH2/TQ3-GABA-Pro-Cha-Abu-Smc-His-Ala-Dab(6'-TAMRA)-Ala-Lys-NH2 as fluorogenic substrate preincubated for 15 mins followed by substrate addition measured after 2 to 4 hrs by fluorometric analysis; assay type: biochemical
How it was run: (§2)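 Commercial catalytic domain in Tris·HCl 50 mM pH 7.5, NaCl 150 mM, CaCl₂ 1 mM, ZnCl₂ 1 µM, 0.05% Brij-35, 1% DMSO. Inhibitor was tested at six concentrations (1 nM–100 µM), diluted from 10 mM DMSO stocks, and pre-incubated with enzyme for 15 min at room temperature. OmniMMP substrate (2.5 µM final) or OmniMMP RED substrate (1 µM final) was then added and incubated 2–4 h at 37°C. Fluorescence read at ex 340/em 405 or ex 545/em 572. Percent inhibition calculated versus no-inhibitor wells. Run in triplicate; IC50 given as mean ± SEM of ≥2 independent experiments.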

Collagenase 3 = Collagenase 3 (Homo sapiens, UniProt P45452); assay: as §1, with “MMP13” for “MMP2”, “(Tyr104” for “(Tyr110”, “Asn274” for “Asp452”, “Escherichia coli” for “yeast”, “assay” for “analysis”
Neutrophil collagenase = Neutrophil collagenase (Homo sapiens, UniProt P22894); assay: as §1, with “MMP8” for “MMP2”, “(Phe99” for “(Tyr110”, “Gln269” for “Asp452”, “Escherichia coli” for “yeast”, “assay” for “analysis”; how it was run: as §2
[2] = target: Matrix metalloproteinase-9 (Homo sapiens, UniProt P14780); assay: as §1, with “MMP9” for “MMP2”, “(Phe107” for “(Tyr110”, “Pro449” for “Asp452”, “Escherichia coli” for “yeast”, “assay” for “analysis”; how it was run: as §2
Sequence of Matrix metalloproteinase-9 (P14780 whole entry): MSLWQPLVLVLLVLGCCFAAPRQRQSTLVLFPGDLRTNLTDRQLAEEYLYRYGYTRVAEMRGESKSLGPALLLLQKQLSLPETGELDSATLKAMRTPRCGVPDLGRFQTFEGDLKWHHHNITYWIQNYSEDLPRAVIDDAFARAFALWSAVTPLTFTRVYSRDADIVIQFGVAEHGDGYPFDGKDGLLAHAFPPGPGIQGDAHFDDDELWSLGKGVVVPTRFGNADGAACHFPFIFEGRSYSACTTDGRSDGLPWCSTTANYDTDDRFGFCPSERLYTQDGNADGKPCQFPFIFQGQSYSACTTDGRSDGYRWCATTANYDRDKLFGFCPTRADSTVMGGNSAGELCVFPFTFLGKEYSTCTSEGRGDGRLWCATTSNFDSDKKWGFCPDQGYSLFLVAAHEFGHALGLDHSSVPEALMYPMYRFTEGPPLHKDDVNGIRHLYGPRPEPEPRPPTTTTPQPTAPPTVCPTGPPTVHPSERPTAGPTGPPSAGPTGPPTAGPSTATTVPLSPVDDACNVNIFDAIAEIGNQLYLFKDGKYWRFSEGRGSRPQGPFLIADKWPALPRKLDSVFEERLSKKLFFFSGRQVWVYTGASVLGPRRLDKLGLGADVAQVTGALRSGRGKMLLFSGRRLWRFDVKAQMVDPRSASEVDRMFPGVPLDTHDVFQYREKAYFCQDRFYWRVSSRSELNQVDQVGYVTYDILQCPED

Sequence of 72 kDa type IV collagenase (P08253 whole entry, the tested form may be a part): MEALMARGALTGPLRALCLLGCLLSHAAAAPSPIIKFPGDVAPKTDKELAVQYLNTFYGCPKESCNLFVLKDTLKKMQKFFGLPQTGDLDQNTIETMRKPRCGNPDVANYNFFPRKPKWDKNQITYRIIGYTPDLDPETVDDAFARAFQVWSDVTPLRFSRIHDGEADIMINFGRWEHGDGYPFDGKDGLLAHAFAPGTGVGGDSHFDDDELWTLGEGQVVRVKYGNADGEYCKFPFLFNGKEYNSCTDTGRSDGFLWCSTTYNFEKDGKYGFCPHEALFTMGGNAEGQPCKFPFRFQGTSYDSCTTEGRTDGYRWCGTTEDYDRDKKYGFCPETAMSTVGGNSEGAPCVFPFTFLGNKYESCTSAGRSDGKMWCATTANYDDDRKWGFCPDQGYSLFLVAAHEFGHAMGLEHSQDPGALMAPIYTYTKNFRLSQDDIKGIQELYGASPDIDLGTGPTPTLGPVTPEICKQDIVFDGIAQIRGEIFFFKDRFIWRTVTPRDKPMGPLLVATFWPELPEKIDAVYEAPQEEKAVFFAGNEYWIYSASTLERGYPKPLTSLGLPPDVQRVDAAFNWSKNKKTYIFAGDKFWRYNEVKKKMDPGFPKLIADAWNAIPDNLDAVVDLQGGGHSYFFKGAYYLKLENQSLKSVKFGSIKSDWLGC
Sequence of Neutrophil collagenase (P22894 whole entry): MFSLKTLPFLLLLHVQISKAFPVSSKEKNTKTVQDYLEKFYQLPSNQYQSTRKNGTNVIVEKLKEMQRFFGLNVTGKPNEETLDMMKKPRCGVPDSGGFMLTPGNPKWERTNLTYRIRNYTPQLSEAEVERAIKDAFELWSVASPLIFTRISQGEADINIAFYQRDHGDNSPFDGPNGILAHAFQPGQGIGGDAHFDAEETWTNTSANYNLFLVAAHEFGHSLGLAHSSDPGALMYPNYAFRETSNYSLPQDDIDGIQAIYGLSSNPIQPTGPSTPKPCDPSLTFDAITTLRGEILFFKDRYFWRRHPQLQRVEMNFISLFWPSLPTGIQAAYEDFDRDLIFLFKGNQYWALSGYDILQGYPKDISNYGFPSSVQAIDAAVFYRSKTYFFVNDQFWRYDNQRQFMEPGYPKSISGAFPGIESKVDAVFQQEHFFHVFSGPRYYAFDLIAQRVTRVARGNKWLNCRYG

Compound | pIC50 [1] | pIC50 (Collagenase 3) | pIC50 (Neutrophil collagenase) | pIC50 [2]
O=S(=O)(Nc1cccc(-c2nc3ccccc3[nH]2)c1)c1ccccc1 | 4.18 | 4.03 | 4.36 | 4.44
O=[N+]([O-])c1ccc(-c2nc3cc([N+](=O)[O-])ccc3[nH]2)cc1 | 5.38 | 4.92 | 4.60 | 4.63
O=[N+]([O-])c1ccc(-c2nc3ccccc3o2)cc1 | 5.24 | 5.14 | 4.34 | 4.44
O=C(Nc1cccc(-c2nc3ccccc3[nH]2)c1)c1ccccc1 | 4.92 | 4.46 | 4.34 | 4.24
O=C(Nc1ccc(-c2nc3ccccc3s2)cc1)c1ccccc1 | 4.79 | 4.68 | 4.42 | 4.38
O=C(Nc1ccc(-c2nc3ccccc3[nH]2)cc1)c1ccccc1 | 5.19 | 5.12 | 4.55 | 4.80
O=C(CCc1ccccc1)Nc1cccc(-c2nc3ccccc3[nH]2)c1 | 4.06 | < 4.00 | 4.38 | 4.17
Cc1ccc2nc(-c3cccc(NC(=O)CCc4ccccc4)c3)[nH]c2c1 | 4.51 | < 4.00 | 4.49 | 4.58
O=C(CCc1ccccc1)Nc1cccc(-c2nc3ccc(Br)cc3[nH]2)c1 | 4.80 | 4.14 | 4.90 | 4.84
O=C(CCCc1ccccc1)Nc1ccc(-c2nc3ccccc3[nH]2)cc1 | 4.02 | 4.30 | < 4.00 | < 4.00
O=C(Nc1ccc(-c2nc3ccc(Br)cc3[nH]2)cc1)c1ccc([N+](=O)[O-])cc1 | 5.51 | 5.41 | 5.10 | 5.19
O=[N+]([O-])c1ccc(-c2nc3ccc(Br)cc3[nH]2)cc1 | 5.06 | 4.98 | 5.00 | 5.00
COC(=O)c1ccc(-c2nc3ccc(Br)cc3[nH]2)cc1 | 5.05 | 4.72 | 4.58 | 4.68
Cc1ccc2nc(-c3cccc(C(=O)NCCc4ccccc4)c3)[nH]c2c1 | 4.35 | < 4.00 | 4.40 | 4.42
Cc1ccc2nc(-c3ccc(NC(=O)c4ccccc4)cc3)[nH]c2c1 | 5.07 | 5.19 | 4.34 | 4.55
O=C(Nc1nc2ccc(Cl)cc2s1)c1ccc([N+](=O)[O-])cc1 | < 4.00 | 4.70 | < 4.00 | < 4.00
O=C(CCc1ccccc1)Nc1ccc(-c2nc3ccc(Br)cc3[nH]2)cc1 | 5.15 | 5.19 | 5.10 | 4.94
COc1ccc(/C=C/C(=O)Nc2cccc(-c3nc4ccccc4[nH]3)c2)cc1 | 4.32 | 4.28 | < 4.00 | < 4.00
Cc1cccc2nc(-c3cccc(NC(=O)CCc4ccccc4)c3)[nH]c12 | 4.19 | < 4.00 | 4.54 | 4.22
Cc1ccc2nc(-c3ccc(NC(=O)c4cccc([N+](=O)[O-])c4)cc3)[nH]c2c1 | 5.41 | 5.66 | 4.68 | 4.84
O=C(CCCc1ccccc1)Nc1ccc(-c2nc3ccc(Br)cc3[nH]2)cc1 | 4.51 | 4.65 | 4.17 | 4.24
Cc1ccc2oc(-c3ccc(NC(=O)c4ccc([N+](=O)[O-])cc4)cc3)nc2c1 | 4.80 | 4.96 | 4.83 | 4.70

Compound | pIC50 [1] | pIC50 (Collagenase 3) | pIC50 (Neutrophil collagenase) | pIC50 [2]
O=C(CCCc1ccccc1)Nc1cccc(-c2nc3ccccc3[nH]2)c1 | 4.33 | 4.09 | 4.46 | 4.37
O=C(Nc1ccc(-c2nc3ccc(Br)cc3[nH]2)cc1)c1ccccc1 | 5.19 | 5.41 | 4.30 | 4.49
Cc1ccc2nc(-c3ccc(NC(=O)CCc4ccccc4)cc3)[nH]c2c1 | 4.60 | 4.75 | 4.11 | 4.22
Cc1ccc2nc(-c3cccc(NC(=O)CN(C)Cc4ccccn4)c3)[nH]c2c1 | 4.14 | 4.03 | < 4.00 | < 4.00
O=C(Nc1nc2ccccc2s1)c1ccc([N+](=O)[O-])cc1 | < 4.00 | < 4.00 | < 4.00 | < 4.00
Cc1ccc2nc(-c3ccc([N+](=O)[O-])cc3)[nH]c2c1 | 5.19 | 5.21 | 4.64 | 4.66
O=C(Nc1ccc(-c2nc3ccccc3[nH]2)cc1)c1ccc(Br)cc1 | 5.03 | 4.96 | 4.26 | 4.39
Cc1cccc2nc(-c3cccc(NC(=O)CCCc4ccccc4)c3)[nH]c12 | 4.22 | 4.04 | 4.39 | 4.41
Cc1ccc2nc(-c3cccc([N+](=O)[O-])c3)[nH]c2c1 | 4.85 | 4.81 | 4.57 | 4.44
O=[N+]([O-])c1cccc(-c2nc3ccc(Br)cc3[nH]2)c1 | < 4.00 | 4.33 | < 4.00 | < 4.00
Nc1ccc(-c2nc3ccc(Br)cc3[nH]2)cc1 | 5.00 | 4.68 | 4.59 | 4.66
O=[N+]([O-])c1ccc(-c2nc3ccccc3[nH]2)o1 | 4.51 | 4.48 | 4.57 | 4.49
Cc1ccc2nc(-c3ccc(NC(=O)c4ccc([N+](=O)[O-])cc4)cc3)[nH]c2c1 | 5.48 | 5.74 | 4.59 | 4.97
O=C(CCc1ccccc1)Nc1ccc(-c2nc3ccccc3[nH]2)cc1 | 4.72 | 4.82 | 4.19 | 4.54
O=C(O)c1ccc(-c2nc3ccc(Br)cc3[nH]2)cc1 | 4.50 | 4.37 | 4.46 | 4.57
Cc1ccc2nc(-c3ccc([N+](=O)[O-])cc3)oc2c1 | 5.05 | 5.03 | 4.54 | 4.74
Brc1ccc2nc(-c3ccccc3)[nH]c2c1 | < 4.00 | < 4.00 | < 4.00 | < 4.00
O=[N+]([O-])c1ccc(-c2nc3ccccc3[nH]2)cc1 | 4.09 | < 4.00 | 4.19 | 4.25
O=[N+]([O-])c1ccc(-c2nc3ccccc3s2)cc1 | 5.19 | 5.12 | 4.98 | 4.94
Cc1ccc2oc(-c3ccc([N+](=O)[O-])cc3)nc2c1 | 5.01 | 5.06 | 4.79 | 4.83
Nc1ccc(-c2nc3ccccc3s2)cc1 | < 4.00 | < 4.00 | 4.06 | 4.10
